Experimental data from article PMC9416874 (Carbohydrate research, 2014).

Columns and labels:
Psp2,6ST(15–501)-His6 = biological target: T1, Psp2,6ST(15–501)-His6 (Photobacterium sp. JT-ISH-224, UniProt A8QYL1, A366G); test: sialyltransfer, HPLC with fluorescence detection, Michaelis-Menten fit; assay type: biochemical; conditions: 20 °C, labelled compound
T1 sequence (A8QYL1 15-501 A366G): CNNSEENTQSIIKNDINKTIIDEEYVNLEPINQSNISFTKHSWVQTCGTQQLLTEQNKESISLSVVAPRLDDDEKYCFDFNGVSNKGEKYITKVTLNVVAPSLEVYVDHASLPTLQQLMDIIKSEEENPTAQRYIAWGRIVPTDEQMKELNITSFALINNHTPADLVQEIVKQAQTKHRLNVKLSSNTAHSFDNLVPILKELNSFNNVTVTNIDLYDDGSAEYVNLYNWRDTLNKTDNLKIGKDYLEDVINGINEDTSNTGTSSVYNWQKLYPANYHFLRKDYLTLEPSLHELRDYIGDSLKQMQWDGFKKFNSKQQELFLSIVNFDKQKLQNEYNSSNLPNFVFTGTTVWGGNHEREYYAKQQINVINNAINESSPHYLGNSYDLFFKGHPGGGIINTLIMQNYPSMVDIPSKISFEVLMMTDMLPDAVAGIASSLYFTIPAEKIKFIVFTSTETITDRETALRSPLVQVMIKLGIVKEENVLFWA

His6-Pd2,6ST(16–497) = biological target: T2, His6-Pd2,6ST(16–497) (Photobacterium damselae, UniProt O66375); test: donor hydrolysis, capillary electrophoresis, Michaelis-Menten fit; assay type: biochemical; conditions: donor hydrolysis (water as acceptor); pH 8.0; 37 °C
T2 sequence (O66375 16-497): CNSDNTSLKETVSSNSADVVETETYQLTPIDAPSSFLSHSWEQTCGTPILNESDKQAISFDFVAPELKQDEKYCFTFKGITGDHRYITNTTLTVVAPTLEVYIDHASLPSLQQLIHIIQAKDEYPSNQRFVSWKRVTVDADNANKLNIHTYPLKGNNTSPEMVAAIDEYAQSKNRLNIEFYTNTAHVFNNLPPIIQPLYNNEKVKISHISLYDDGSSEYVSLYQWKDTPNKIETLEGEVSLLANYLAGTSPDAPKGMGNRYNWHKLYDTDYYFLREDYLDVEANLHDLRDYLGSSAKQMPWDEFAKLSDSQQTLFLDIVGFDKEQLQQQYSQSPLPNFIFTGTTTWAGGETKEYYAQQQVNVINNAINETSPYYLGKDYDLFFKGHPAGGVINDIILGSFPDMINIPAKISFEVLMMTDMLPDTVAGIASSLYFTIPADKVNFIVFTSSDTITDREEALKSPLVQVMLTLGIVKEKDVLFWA
Procedure, shortened: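 Recombinant enzyme (6 μM) was incubated with CMP-Neu5Ac (10, 20, 40, 60, 80 and 100 mM) in 200 mM Tris-HCl pH 8.0 for 20 min, with no acceptor, in duplicate. Reactions were stopped with ethanol and centrifuged. Supernatants were run by capillary electrophoresis in 25 mM sodium tetraborate pH 9.4, with PDA detection at 200 and 254 nm. Kinetic parameters came from a Michaelis-Menten fit of the duplicate means.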

[1] = substrate: CC(=O)N[C@H]1[C@H]([C@H](O)[C@H](O)CO)O[C@](OP(=O)(O)OC[C@H]2O[C@@H](n3ccc(N)nc3=O)[C@H](O)[C@@H]2O)(C(=O)O)C[C@@H]1O; test: donor hydrolysis, capillary electrophoresis, Michaelis-Menten fit; assay type: biochemical, Photobacterium sp. JT-ISH-224; conditions: donor hydrolysis (water as acceptor), pH 8.0, 20 °C
[2] = substrate: CC(=O)N[C@H]1[C@H]([C@H](O)[C@H](O)CO)O[C@](OP(=O)(O)OC[C@H]2O[C@@H](n3ccc(N)nc3=O)[C@H](O)[C@@H]2O)(C(=O)O)C[C@@H]1O; test: sialyltransfer, HPLC with fluorescence detection, Michaelis-Menten fit; assay type: biochemical, Photobacterium sp. JT-ISH-224; conditions: LacβMU 1.0 mM as acceptor, pH 8.0, 20 °C
[3] = substrate: Cc1cc(=O)oc2cc(O[C@@H]3O[C@H](CO)[C@@H](O[C@@H]4O[C@H](CO)[C@H](O)[C@H](O)[C@H]4O)[C@H](O)[C@H]3O)ccc12; test: as above; assay type: biochemical, Photobacterium sp. JT-ISH-224; conditions: CMP-Neu5Ac 1.0 mM, pH 8.0, 20 °C

**Q.** Which Km (Psp2,6ST(15–501)-His6; CMP-Neu5Ac 4.0 mM, pH 8.0) does the source give for `CC(=O)N[C@H]1[C@@H](O[C@H](C)[C@H](N)C(=O)O)O[C@H](CO)[C@H](O)[C@@H]1O` [GalNAcαThr] here?
**A.** 7.2 ± 3 mM

**Q.** How did the “Km (mM)” value (His6-Pd2,6ST(16–497)) turn out when `CC(=O)N[C@H]1[C@H]([C@H](O)[C@H](O)CO)O[C@](OP(=O)(O)OC[C@H]2O[C@@H](n3ccc(N)nc3=O)[C@H](O)[C@@H]2O)(C(=O)O)C[C@@H]1O` [CMP-Neu5Ac] was run?
**A.** (1.8±0.4)×10 mM

**Q.** With GalNAcα2AA as the molecule, how does the Km (Psp2,6ST(15–501)-His6; CMP-Neu5Ac 4.0 mM, pH 5.0) read?
**A.** 5.5 ± 1 mM

**Q.** How did the Km (Psp2,6ST(15–501)-His6; CMP-Neu5Ac 2.0 mM, pH 8.0) turn out when `CC(=O)N[C@H]1[C@@H](OC[C@H](N)C(=O)O)O[C@H](CO)[C@H](O)[C@@H]1O` [GalNAcαSer] was run?
**A.** 1.7 ± 0.7 mM

B1: Psp2,6ST(15–501)-His6 (Photobacterium sp. JT-ISH-224) (protein)
chain: CNNSEENTQSIIKNDINKTIIDEEYVNLEPINQSNISFTKHSWVQTCGTQQLLTEQNKESISLSVVAPRLDDDEKYCFDFNGVSNKGEKYITKVTLNVVAPSLEVYVDHASLPTLQQLMDIIKSEEENPTAQRYIAWGRIVPTDEQMKELNITSFALINNHTPADLVQEIVKQAQTKHRLNVKLSSNTAHSFDNLVPILKELNSFNNVTVTNIDLYDDGSAEYVNLYNWRDTLNKTDNLKIGKDYLEDVINGINEDTSNTGTSSVYNWQKLYPANYHFLRKDYLTLEPSLHELRDYIGDSLKQMQWDGFKKFNSKQQELFLSIVNFDKQKLQNEYNSSNLPNFVFTGTTVWAGNHEREYYAKQQINVINNAINESSPHYLGNSYDLFFKGHPGGGIINTLIMQNYPSMVDIPSKISFEVLMMTDMLPDAVAGIASSLYFTIPAEKIKFIVFTSTETITDRETALRSPLVQVMIKLGIVKEENVLFWA
**Q.** How did the kcat [1] turn out when B1 was run?
**A.** 4.83 ± 0.5 s⁻¹

**Q.** What about the kcat/Km [1] of the same molecule?
**A.** 283 M⁻¹ s⁻¹

B2: Psp2,6ST(15–501)-His6 (Photobacterium sp. JT-ISH-224; A366G) (protein)
chain: CNNSEENTQSIIKNDINKTIIDEEYVNLEPINQSNISFTKHSWVQTCGTQQLLTEQNKESISLSVVAPRLDDDEKYCFDFNGVSNKGEKYITKVTLNVVAPSLEVYVDHASLPTLQQLMDIIKSEEENPTAQRYIAWGRIVPTDEQMKELNITSFALINNHTPADLVQEIVKQAQTKHRLNVKLSSNTAHSFDNLVPILKELNSFNNVTVTNIDLYDDGSAEYVNLYNWRDTLNKTDNLKIGKDYLEDVINGINEDTSNTGTSSVYNWQKLYPANYHFLRKDYLTLEPSLHELRDYIGDSLKQMQWDGFKKFNSKQQELFLSIVNFDKQKLQNEYNSSNLPNFVFTGTTVWGGNHEREYYAKQQINVINNAINESSPHYLGNSYDLFFKGHPGGGIINTLIMQNYPSMVDIPSKISFEVLMMTDMLPDAVAGIASSLYFTIPAEKIKFIVFTSTETITDRETALRSPLVQVMIKLGIVKEENVLFWA
**Q.** Which results are given for B2?
**A.** Km [2]: (6.3±0.5)×10^−1 mM; kcat [2]: 2.17 ± 0.167 s⁻¹; kcat/Km [2]: 3500 M⁻¹ s⁻¹; Km [3]: (4.1±0.4)×10^−1 mM; kcat [3]: 1.67 ± 0.167 s⁻¹; kcat/Km [3]: 4000 M⁻¹ s⁻¹
